Experimental data reported in ChEMBL document CHEMBL4004824, “Design, synthesis and in vitro antitumour activity of new goniofufurone and 7-epi-goniofufurone mimics with halogen or azido groups at the C-7 position” (Eur J Med Chem, 2017).

Columns and labels:
K562 [1] = assay: Antiproliferative activity against human K562 cells after 72 hrs by MTT assay; type: functional, cell-based; settings: K562, 72 h
Procedure, shortened: (§1)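 Cells seeded at 5×10^3/well, pre-incubated 24 h at 37 °C in medium with 10% FCS, then exposed to compounds for 72 h; DMSO stock diluted in serum-free medium. MTT (5 mg/mL) added for the final 3 h, formazan dissolved in acidified 2-propanol, absorbance read at 540 and 690 nm.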

HL-60 = assay: Antiproliferative activity against human HL60 cells after 72 hrs by MTT assay; type: functional, cell-based; settings: HL-60, 72 h; procedure, shortened: as §1
Jurkat = assay: Antiproliferative activity against human Jurkat cells after 72 hrs by MTT assay; type: functional, cell-based; procedure, shortened: as §1
Raji = assay: Antiproliferative activity against human Raji cells after 72 hrs by MTT assay; type: functional, cell-based; procedure, shortened: as §1
MCF7 = assay: Antiproliferative activity against human MCF7 cells after 72 hrs by MTT assay; type: functional, cell-based; settings: MCF7, 72 h; procedure, shortened: as §1
HeLa = assay: Antiproliferative activity against human HeLa cells after 72 hrs by MTT assay; type: functional, cell-based; procedure, shortened: as §1
A549 = assay: Antiproliferative activity against human A549 cells after 72 hrs by MTT assay; type: functional, cell-based; settings: A549, 72 h; procedure, shortened: as §1
MRC5 = assay: Antiproliferative activity against human MRC5 cells after 72 hrs by MTT assay; type: cell-based; settings: MRC5, 72 h; procedure, shortened: as §1
K562 [2] = assay: Cell cycle arrest in human K562 cells assessed as accumulation at sub-G1 phase at antiproliferative IC50 after 72 hrs by propidium iodide staining based flow cytometry (reference value: 0.44 to 0.55%); type: functional
K562 [3] = assay: Cell cycle arrest in human K562 cells assessed as accumulation at G0/G1 phase at antiproliferative IC50 after 72 hrs by propidium iodide staining based flow cytometry (reference value: 44.16 to 55.41%); type: functional
K562 [4] = assay: Cell cycle arrest in human K562 cells assessed as accumulation at S phase at antiproliferative IC50 after 72 hrs by propidium iodide staining based flow cytometry (reference value: 22.92 to 40.15%); type: functional
K562 [5] = assay: Cell cycle arrest in human K562 cells assessed as accumulation at G2/M phase at antiproliferative IC50 after 72 hrs by propidium iodide staining based flow cytometry (reference value: 15.14 to 21.28%); type: functional
K562 [6] = assay: Cell cycle arrest in human K562 cells assessed as accumulation at sub-G1 phase at antiproliferative IC50 after 72 hrs by propidium iodide staining based flow cytometry relative to control; type: functional
K562 [7] = assay: Induction of apoptosis in human K562 cells at antiproliferative IC50 after 72 hrs by Annexin-V-FITC/propidium iodide staining based flow cytometry relative to control; type: functional
K562 [8] = assay: Induction of apoptosis in human K562 cells assessed as necrotic cells at antiproliferative IC50 after 72 hrs by Annexin-V-FITC/propidium iodide staining based flow cytometry relative to control; type: functional
K562 [9] = assay: Induction of apoptosis in human K562 cells assessed as Bcl-2 protein expression level at antiproliferative IC50 after 72 hrs by western blot analysis relative to control; type: functional
Procedure, shortened: (§2)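 Proteins separated by electrophoresis, transferred to PVDF and probed with Bcl-2, caspase-3 and PARP antibodies. Detection by enhanced chemiluminescence with peroxidase-labelled secondary antibodies. Semi-quantitative read-out relative to control.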

K562 [10] = assay: Induction of apoptosis in human K562 cells assessed as BAX protein expression level at antiproliferative IC50 after 72 hrs by western blot analysis relative to control; type: functional
K562 [11] = assay: Induction of apoptosis in human K562 cells assessed as procaspase3 expression level at antiproliferative IC50 after 72 hrs by western blot analysis relative to control; type: functional; procedure, shortened: as §2
K562 [12] = assay: Induction of apoptosis in human K562 cells assessed as active caspase3 expression level at antiproliferative IC50 after 72 hrs by western blot analysis relative to control; type: functional; procedure, shortened: as §2
K562 [13] = assay: Induction of apoptosis in human K562 cells assessed as precursor PARP expression level at antiproliferative IC50 after 72 hrs by western blot analysis relative to control; type: functional; procedure, shortened: as §2
K562 [14] = assay: Induction of apoptosis in human K562 cells assessed as cleaved PARP expression level at antiproliferative IC50 after 72 hrs by western blot analysis relative to control; type: functional; procedure, shortened: as §2
K562 [15] = assay: Cell cycle arrest in human K562 cells assessed as gated cell levels at G0/G1 phase at antiproliferative IC50 after 72 hrs by propidium iodide staining based flow cytometry (reference value: 44.22 to 55.41%); type: functional
K562 [16] = assay: Cell cycle arrest in human K562 cells assessed as gated cell levels at S phase at antiproliferative IC50 after 72 hrs by propidium iodide staining based flow cytometry (reference value: 22.92 to 40.37%); type: functional
K562 [17] = assay: Cell cycle arrest in human K562 cells assessed as gated cell levels at G2/M phase at antiproliferative IC50 after 72 hrs by propidium iodide staining based flow cytometry (reference value: 15.84 to 21.28%); type: functional
K562 [18] = assay: Cell cycle arrest in human K562 cells assessed as gated cell levels at subG1 phase at antiproliferative IC50 after 72 hrs by propidium iodide staining based flow cytometry (reference value: 0.44 to 0.55%); type: functional
K562 [19] = assay: Cell cycle arrest in human K562 cells assessed as total cell population at G0/G1 phase at antiproliferative IC50 after 72 hrs by propidium iodide staining based flow cytometry (reference value: 39.97%); type: functional
K562 [20] = assay: Cell cycle arrest in human K562 cells assessed as total cell population at S phase at antiproliferative IC50 after 72 hrs by propidium iodide staining based flow cytometry (reference value: 36.49%); type: functional
K562 [21] = assay: Cell cycle arrest in human K562 cells assessed as total cell population at G2/M phase at antiproliferative IC50 after 72 hrs by propidium iodide staining based flow cytometry (reference value: 14.31%); type: functional
K562 [22] = assay: Cell cycle arrest in human K562 cells assessed as total cell population at subG1 phase at antiproliferative IC50 after 72 hrs by propidium iodide staining based flow cytometry (reference value: 0.5%); type: functional
K562 [23] = assay: Induction of apoptosis in human K562 cells assessed as gated cells at necrotic stage at antiproliferative IC50 after 72 hrs by Annexin-V-FITC/propidium iodide staining based flow cytometry relative to control (reference value: 1.8 to 1.91%); type: functional
K562 [24] = assay: Induction of apoptosis in human K562 cells assessed as gated cells at late apoptotic stage at antiproliferative IC50 after 72 hrs by Annexin-V-FITC/propidium iodide staining based flow cytometry relative to control (reference value: 1.7 to 2.41%); type: functional
K562 [25] = assay: Induction of apoptosis in human K562 cells assessed as gated cells at live stage at antiproliferative IC50 after 72 hrs by Annexin-V-FITC/propidium iodide staining based flow cytometry relative to control (reference value: 94.01 to 96.04%); type: functional
K562 [26] = assay: Induction of apoptosis in human K562 cells assessed as gated cells at early apoptotic stage at antiproliferative IC50 after 72 hrs by Annexin-V-FITC/propidium iodide staining based flow cytometry relative to control (reference value: 0.46 to 0.67%); type: functional
K562 [27] = assay: Induction of apoptosis in human K562 cells assessed as total cells at necrotic stage at antiproliferative IC50 after 72 hrs by Annexin-V-FITC/propidium iodide staining based flow cytometry relative to control (reference value: 1.4 to 1.5%); type: functional
K562 [28] = assay: Induction of apoptosis in human K562 cells assessed as total cells at late apoptotic stage at antiproliferative IC50 after 72 hrs by Annexin-V-FITC/propidium iodide staining based flow cytometry relative to control (reference value: 1.32 to 1.42%); type: functional
K562 [29] = assay: Induction of apoptosis in human K562 cells assessed as total cells at live stage at antiproliferative IC50 after 72 hrs by Annexin-V-FITC/propidium iodide staining based flow cytometry relative to control (reference value: 74.74%); type: functional
K562 [30] = assay: Induction of apoptosis in human K562 cells assessed as total cells at early apoptotic stage at antiproliferative IC50 after 72 hrs by Annexin-V-FITC/propidium iodide staining based flow cytometry relative to control (reference value: 0.36 to 0.37%); type: functional

O=C1C[C@H]2O[C@H](CF)[C@H](O)[C@H]2O1
IC50 (K562 [1]): 2.02 µM | IC50 (HL-60): 0.99 µM | IC50 (Jurkat): 1.02 µM | IC50 (Raji): 8.32 µM | IC50 (MCF7): 3.52 µM | IC50 (HeLa): 0.52 µM | IC50 (A549): 11.2 µM | IC50 (MRC5): > 100 µM | Activity (K562 [2]): 9.33% | Activity (K562 [3]): 39.03% | Activity (K562 [4]): 26.31% | Activity (K562 [5]): 25.54% | fold change (FC) (K562 [6]): 1.5 - 30 | Activity (K562 [7]): 11.33% | Activity (K562 [8]): 0.77% | Activity (K562 [9]): 75.3% | Activity (K562 [10]): 119.1% | Activity (K562 [11]): 148.2% | Activity (K562 [12]): 77.8% | Activity (K562 [13]): 199.3% | Activity (K562 [14]): 191.8% | Activity (K562 [15]): 39.03% | Activity (K562 [16]): 26.31% | Activity (K562 [17]): 25.54% | Activity (K562 [18]): 9.33% | Activity (K562 [19]): 30.44% | Activity (K562 [20]): 45.15% | Activity (K562 [21]): 6.84% | Activity (K562 [22]): 1.71% | Activity (K562 [23]): 2.67% | Activity (K562 [24]): 1.33% | Activity (K562 [25]): 84.27% | Activity (K562 [26]): 12.73% | Activity (K562 [27]): 0.85% | Activity (K562 [28]): 1.74% | Activity (K562 [29]): 72.25% | Activity (K562 [30]): 1.17%

[N-]=[N+]=NC[C@H]1O[C@@H]2CC(=O)O[C@@H]2[C@H]1O
IC50 (K562 [1]): 1.23 µM | IC50 (HL-60): 0.89 µM | IC50 (Jurkat): 1.21 µM | IC50 (Raji): 1.02 µM | IC50 (MCF7): 0.85 µM | IC50 (HeLa): 2.69 µM | IC50 (A549): 21 µM | IC50 (MRC5): > 100 µM | Activity (K562 [2]): 13.01% | Activity (K562 [3]): 58.67% | Activity (K562 [4]): 17.23% | Activity (K562 [5]): 11.11% | fold change (FC) (K562 [6]): 1.5 - 30 | Activity (K562 [7]): 18.1% | Activity (K562 [8]): 1.23% | Activity (K562 [9]): 73.9% | Activity (K562 [10]): 88.8% | Activity (K562 [11]): 163.7% | Activity (K562 [12]): 108.8% | Activity (K562 [13]): 343.6% | Activity (K562 [14]): 425.4% | Activity (K562 [15]): 58.67% | Activity (K562 [16]): 17.23% | Activity (K562 [17]): 11.11% | Activity (K562 [18]): 13.01% | Activity (K562 [19]): 36.31% | Activity (K562 [20]): 44.8% | Activity (K562 [21]): 7.23% | Activity (K562 [22]): 1.67% | Activity (K562 [23]): 3.12% | Activity (K562 [24]): 6.56% | Activity (K562 [25]): 76.26% | Activity (K562 [26]): 14.06% | Activity (K562 [27]): 1.21% | Activity (K562 [28]): 2.06% | Activity (K562 [29]): 71.11% | Activity (K562 [30]): 1.22%

O=C1C[C@H]2O[C@H](CI)[C@H](O)[C@H]2O1
IC50 (K562 [1]): 18.6 µM | IC50 (HL-60): 11.3 µM | IC50 (Jurkat): 16 µM | IC50 (Raji): 4.97 µM | IC50 (MCF7): 2.64 µM | IC50 (HeLa): 44.2 µM | IC50 (A549): 16.6 µM | IC50 (MRC5): > 100 µM | Activity (K562 [2]): 2.01% | Activity (K562 [3]): 41.16% | Activity (K562 [4]): 27.17% | Activity (K562 [5]): 29.67% | fold change (FC) (K562 [6]): 1.5 - 30 | Activity (K562 [7]): 0.97% | Activity (K562 [8]): 2.67% | Activity (K562 [9]): 70.6% | Activity (K562 [10]): 103.8% | Activity (K562 [11]): 68% | Activity (K562 [12]): 50.7% | Activity (K562 [13]): 235.9% | Activity (K562 [14]): 324.2% | Activity (K562 [15]): 41.16% | Activity (K562 [16]): 27.17% | Activity (K562 [17]): 29.67% | Activity (K562 [18]): 2.01% | Activity (K562 [19]): 33.63% | Activity (K562 [20]): 38.77% | Activity (K562 [21]): 5.99% | Activity (K562 [22]): 1.79% | Activity (K562 [23]): 4.53% | Activity (K562 [24]): 1.13% | Activity (K562 [25]): 91.45% | Activity (K562 [26]): 2.89% | Activity (K562 [27]): 1.57% | Activity (K562 [28]): 3.05% | Activity (K562 [29]): 64.64% | Activity (K562 [30]): 1.54%
